The source of these data is ChEMBL document CHEMBL1799977, “Discovery of MK-0952, a selective PDE4 inhibitor for the treatment of long-term memory loss and mild cognitive impairment” (Bioorg Med Chem Lett, 2010).

pIC50: −log10 of the molar value. Calls of active or inactive are those of the source. The calls are words filed in the database; no cut-off is given here.

A short description of data set [1]: Ratio IC50 for PDE4 activity in human whole blood to IC50 for PDE4. It is filed as tissue-based. The procedure, abridged: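 Ratio of two IC50s. The numerator is from human whole blood stimulated with LPS, read as inhibition of TNF-α release. The denominator (PDE4QT) is the mean of the IC50s on the PDE4A, B and D catalytic domains. These were expressed as GST constructs in Sf9 cells by baculovirus. Each IC50 is the average of at least two experiments.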

A further data set concerns the target Phosphodiesterase 4 (Homo sapiens, UniProt P27815+Q08499+Q07343+Q08493). Kind of data set: Inhibition of PDE4 activity in human whole blood assessed as inhibition of LPS-induced TNF-alpha release.
Data set [2] in a line: (§1) Half life in Sprague-Dawley rat at 10 mg/kg, po and 5 mg/kg, iv. As to conditions: Sprague-Dawley, in vivo. It is filed as ADME, organism-based.
Data set [3] is described as follows: (§2) Oral bioavailability in Sprague-Dawley rat at 10 mg/kg. It is filed as ADME, organism-based. As to conditions: Sprague-Dawley, in vivo.
In data set [4] the target is 3',5'-cyclic-AMP phosphodiesterase 4A (Homo sapiens, UniProt P27815). In words: Inhibition of PDE4A. As to conditions: pooled result: one value given for 3 cell lines, strains, targets or settings. The procedure, abridged:
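Catalytic domains of PDE4A, B and D expressed as GST constructs in SF9 cells (baculovirus). IC50s are averages of at least two experiments.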

In data set [5] the test system is Rattus norvegicus. The data set is described as §1. It is filed as ADME, organism-based. As to conditions: in vivo.
The test system of data set [6] is Rattus norvegicus. Described as §2. It is filed as ADME, organism-based. As to conditions: in vivo.
Data set [7] is described as follows: Drug level in rat plasma at 0.5 mg/kg, po measured 90 mins post dose. The class given is ADME, organism-based. Also noted: dose 0.5 mg/kg, route oral.
Data set [8] is described as follows: Drug level in rat brain at 10 mg/kg, po measured 90 mins post dose. The class given is ADME, organism-based. Also noted: dose 10 mg/kg, route oral. As to conditions: read-out: Drug uptake.
Data set [9] is described as follows: Drug level in rat plasma at 5 mg/kg, po measured 90 mins post dose. The class given is ADME, organism-based. Also noted: dose 5 mg/kg, route oral.
The nature of data set [10]: Drug level in rat plasma at 10 mg/kg, po measured 90 mins post dose. The class given is ADME, organism-based. Set-up: dose 10 mg/kg, route oral.
Data set [11] can be described thus: Drug level in rat brain at 0.5 mg/kg, po measured 90 mins post dose. It is filed as ADME, organism-based. Set-up: dose 0.5 mg/kg, route oral. As to conditions: read-out: Drug uptake.
Data set [12] can be described thus: Drug level in rat brain at 5 mg/kg, po measured 90 mins post dose. As to conditions: read-out: Drug uptake. Also noted: dose 5 mg/kg, route oral. It is filed as ADME, organism-based.
The nature of data set [13]: Drug level in rat brain at 0.1 mg/kg, po measured 90 mins post dose. It is filed as ADME, organism-based. Also noted: dose 0.1 mg/kg, route oral. As to conditions: read-out: Drug uptake.
A short description of data set [14]: Drug level in rat plasma at 1 mg/kg, po measured 90 mins post dose. Set-up: dose 1 mg/kg, route oral. It is filed as ADME, organism-based.
The nature of data set [15]: Drug level in rat brain at 1 mg/kg, po measured 90 mins post dose. It is filed as ADME, organism-based. Set-up: dose 1 mg/kg, route oral. As to conditions: read-out: Drug uptake.
Data set [16] is described as follows: Drug level in rat plasma at 0.1 mg/kg, po measured 90 mins post dose. It is filed as ADME, organism-based. Also noted: dose 0.1 mg/kg, route oral.
Data set [17] has as its system Rattus norvegicus. In words: Cognitive enhancing effect in Lister rat assessed as recognition of novel object at 0.01 mg/kg, po pretreated 90 mins before sample phase by novel object recognition test. The class given is functional, organism-based. Set-up: dose 0.01 mg/kg. The procedure, abridged: (§3)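 Novel object recognition in rats. Oral dosing in 0.5% methocel 90 min before the sample trial, which ended at 25 s of exploration or 3 min. Choice trial followed with a familiar and a novel object. d2 score = (novel − familiar)/total exploration. n = 21–24; Newman–Keuls test.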

The subject of data set [18] is Rattus norvegicus. Kind of data set: Cognitive enhancing effect in Lister rat assessed as recognition of novel object at 0.1 mg/kg, po pretreated 90 mins before sample phase by novel object recognition test. It is filed as functional, organism-based. Also noted: dose 0.1 mg/kg. A digest of the protocol:
as §3

3',5'-cyclic-AMP phosphodiesterase 4A, sequence (P27815 whole entry, the tested form may be a part): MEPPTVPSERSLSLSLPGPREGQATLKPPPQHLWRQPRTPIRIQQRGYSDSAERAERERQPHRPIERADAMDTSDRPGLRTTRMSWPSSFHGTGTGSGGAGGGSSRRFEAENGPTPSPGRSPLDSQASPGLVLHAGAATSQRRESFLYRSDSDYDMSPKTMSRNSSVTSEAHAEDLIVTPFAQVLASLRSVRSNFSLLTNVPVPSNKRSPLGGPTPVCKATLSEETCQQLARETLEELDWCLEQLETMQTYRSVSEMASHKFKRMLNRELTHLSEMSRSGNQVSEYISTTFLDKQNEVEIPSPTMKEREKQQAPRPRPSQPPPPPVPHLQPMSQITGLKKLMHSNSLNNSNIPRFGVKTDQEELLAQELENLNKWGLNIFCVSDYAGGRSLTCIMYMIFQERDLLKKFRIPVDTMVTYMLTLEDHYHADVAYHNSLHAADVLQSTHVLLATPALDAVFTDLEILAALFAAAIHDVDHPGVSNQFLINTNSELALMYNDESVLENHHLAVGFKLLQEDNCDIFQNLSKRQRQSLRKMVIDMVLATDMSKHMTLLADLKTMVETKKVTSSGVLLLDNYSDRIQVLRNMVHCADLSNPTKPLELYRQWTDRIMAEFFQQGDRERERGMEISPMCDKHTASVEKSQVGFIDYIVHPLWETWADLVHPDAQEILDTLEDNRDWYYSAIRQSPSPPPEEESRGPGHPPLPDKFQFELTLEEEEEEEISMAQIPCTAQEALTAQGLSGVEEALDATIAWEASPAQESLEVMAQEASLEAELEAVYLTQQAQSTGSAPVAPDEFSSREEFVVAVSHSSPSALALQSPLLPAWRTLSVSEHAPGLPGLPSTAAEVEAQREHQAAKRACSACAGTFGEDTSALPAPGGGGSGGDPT

As for `O=C(NC1CC1)c1cn(-c2cccc(-c3ccc(C4CC4C(=O)O)cc3)c2)c2ncccc2c1=O` (racemic) [listing 1 of 2 here], in [1], the Ratio IC50 came out at 526.
Broadly, the IC50 is the concentration at which inhibition is half-maximal. One may read the half-life as the time in which the quantity being followed falls by half. A low value points to rapid decline. One may read the bioavailability as the share of a dose that reaches the circulation, judged against a reference dose that is usually intravenous. High values mean good availability, low ones poor availability. The term pIC50 denotes the negative decadic logarithm of the IC50, by convention in mol/L. As to `O=C(NC1CC1)c1cn(-c2cccc(-c3ccc(C4CC4c4nnn[nH]4)cc3)c2)c2ncccc2c1=O` (racemic), the IC50 at Phosphodiesterase 4 is greater than 5000 nM. The half-life in data set [2] was 2.4 h. This compound also registered a bioavailability in data set [3] of 5%. The pIC50 in data set [4] was 9.26. Further, the Ratio IC50 in data set [1] is greater than 9090.
In the case of `O=C(NC1CC1)c1cn(-c2cccc(-c3ccc([C@H]4C[C@@H]4C(=O)O)cc3)c2)c2ncccc2c1=O`, on Phosphodiesterase 4, the IC50 is 230 nM. In addition, in [4], the pIC50 was 9.18. In addition, the Ratio IC50 in [1] is 350.
Turning to `O=C(NC1CC1)c1cn(-c2cccc(-c3ccc(C4CC4C(=O)O)cc3)c2)c2ncccc2c1=O` (cis isomer) [listing 1 of 2 here], on Phosphodiesterase 4, the IC50 stood at 160 nM. In the data set with Rattus norvegicus [5], the t1/2 is 3.9 h. The same compound displayed a F in the data set on Rattus norvegicus [6] of 30%. The compound also showed a negative logarithm of the IC50 (pIC50) in data set [4] of 8.80.
Regarding `CC(C)(Cc1ccc(-c2cccc(-n3cc(C(=O)NC4CC4)c(=O)c4cccnc43)c2)cc1)C(=O)O`, at Phosphodiesterase 4, the half-inhibitory concentration (IC50) was found to be 610 nM. In data set [2], this compound gave a half-life of 6.1 h. Also, the bioavailability in [3] was determined as 30%. The compound further showed a pIC50 in data set [4] of 9.06. Besides, the Ratio IC50 in data set [1] was 693.
Take `CC1(NC(=O)c2cn(-c3cccc(-c4ccc(C5CC5C(=O)O)cc4)c3)c3ncccc3c2=O)CC1` (racemic): at Phosphodiesterase 4, the concentration for half-maximal inhibition (IC50) amounted to 280 nM. This compound gave a half-life in [2] of 4.1 h. Further, in [3], the bioavailability is 58%. In addition, the negative logarithm of the IC50 (pIC50) in data set [4] was 9.24. Moreover, in [1], the Ratio IC50 worked out at 482.
As to `O=C(NC1CC1)c1cn(-c2cccc(-c3ccccc3C3CC3C(=O)O)c2)c2ncccc2c1=O` (racemic), the 50% inhibitory concentration (IC50) on Phosphodiesterase 4 was found to be 1300 nM. This compound also had a half-life in [2] of 4.7 h. In addition, the bioavailability in data set [3] was found to be 35%. Further, the negative logarithm of the IC50 (pIC50) in data set [4] was 8.34. In addition, the Ratio IC50 in [1] came to 282.
Take `O=C(NC1CC1)c1cn(-c2cccc(-c3ccc([C@@H]4C[C@H]4C(=O)[O-])c(F)c3)c2)c2ncccc2c1=O.[Na+]`: the concentration at 1.5 h in data set [7] is 1340 nM; in [8] it was 590 nM; in [9] it was 8190 nM; in data set [10], 18800 nM; in data set [11], 47 nM; in data set [12], 290 nM. Moreover, the concentration at 1.5 h in [13] worked out at 12 nM; in [14], 3410 nM; in data set [15], 110 nM; in data set [16], 590 nM.
`O=C(NC1CC1)c1cn(-c2cccc(-c3ccc(C4CC4C(=O)O)cc3)c2)c2ncccc2c1=O` (racemic) [listing 2 of 2 here]: the IC50 on Phosphodiesterase 4 stood at 300 nM. The compound also returned a t1/2 in the data set on Rattus norvegicus [5] of 1.7 h. The compound further showed a F in the data set on Rattus norvegicus [6] of 78%. Besides, the pIC50 in data set [4] is 9.24.
Regarding `O=C(NC1CC1)c1cn(-c2cccc(-c3ccc([C@@H]4C[C@H]4C(=O)O)cc3)c2)c2ncccc2c1=O`, the IC50 on Phosphodiesterase 4 was determined as 1000 nM. In data set [4], this compound gave a pIC50 of 9.00. In data set [1], the Ratio IC50 was 1000.
For `O=C(NC1CC1)c1cn(-c2cccc(-c3ccc(C4CC4C(=O)O)cc3)c2)c2ncccc2c1=O` (cis isomer) [listing 2 of 2 here], in data set [1], the Ratio IC50 was found to be 100.
As for `O=C(NC1(O)CC1)c1cn(-c2cccc(-c3ccc(C4CC4C(=O)O)cc3)c2)c2ncccc2c1=O` (racemic), the IC50 at Phosphodiesterase 4 turned out to be 6400 nM. This compound also gave a pIC50 in data set [4] of 7.77. Further, the Ratio IC50 in [1] came to 376.
On the same counts, the results for `O=C(NCC1CC1)c1cn(-c2cccc(-c3ccc(C4CC4C(=O)O)cc3)c2)c2ncccc2c1=O` (racemic) are 200 nM, 9.46 and 571.
Take `CC(C)(c1cc(-c2cccc(-c3ccc(C4CC4C(=O)O)cc3)c2)c2ncccc2c1)S(C)(=O)=O` (single isomer, unassigned; enantiomer B): the IC50 on Phosphodiesterase 4 stood at 600 nM. This compound also gave a pIC50 in [4] of 9.49.
As to `O=C(NC1CC1)c1cn(-c2cccc(-c3ccc([C@H]4C[C@@H]4C(=O)O)c(F)c3)c2)c2ncccc2c1=O`, at Phosphodiesterase 4, the IC50 was found to be 150 nM. In data set [4], this compound showed a pIC50 of 9.34. Moreover, the Ratio IC50 in [1] was 330.
For the compound `O=C(NC1CCC1)c1cn(-c2cccc(-c3ccc(C4CC4C(=O)O)cc3)c2)c2ncccc2c1=O` (racemic), the IC50 at Phosphodiesterase 4 was 220 nM. The compound also gave a half-life in [2] of 2.4 h. In data set [3], this compound gave a bioavailability of 20%. Also, the pIC50 in data set [4] was 9.28. In addition, the Ratio IC50 in [1] worked out at 432.
As to `O=C(NC1CC1)c1cn(-c2cccc(-c3ccc([C@@H]4C[C@H]4C(=O)O)c(F)c3)c2)c2ncccc2c1=O`, the result in the data set with Rattus norvegicus [17] and in the data set on Rattus norvegicus [18] was Active. For the same compound, in [1], the Ratio IC50 is 1040.
As to `CC(C)(CC(=O)O)c1ccc(-c2cccc(-n3cc(C(=O)NC4CC4)c(=O)c4cccnc43)c2)cc1`, the IC50 at Phosphodiesterase 4 is 75 nM. This compound gave a half-life in data set [2] of 5.1 h. In data set [3], the bioavailability stood at 62%. For the same compound, the pIC50 in [4] was 9.07. In data set [1], the Ratio IC50 came to 88.
As to `O=C(NCC(F)(F)F)c1cn(-c2cccc(-c3ccc(C4CC4C(=O)O)cc3)c2)c2ncccc2c1=O` (racemic), on Phosphodiesterase 4, the half-inhibitory concentration (IC50) is 510 nM. The compound also gave a half-life in data set [2] of 3.2 h. The same compound came in with a bioavailability in data set [3] of 25%. The pIC50 in data set [4] was 9.29. The Ratio IC50 in [1] stood at 1080.
On to `CC(C)(c1cc(-c2cccc(-c3ccc(C4CC4C(=O)O)cc3)c2)c2ncccc2c1)S(C)(=O)=O` (single isomer, unassigned; enantiomer A), for which the half-inhibitory concentration (IC50) on Phosphodiesterase 4 came to 1400 nM. The pIC50 in data set [4] is 9.27.
Take `O=C(NC1CC1)c1cn(-c2cccc(-c3cccc(C4CC4C(=O)O)c3)c2)c2ncccc2c1=O` (racemic): the half-inhibitory concentration (IC50) at Phosphodiesterase 4 stood at 110 nM. In addition, the half-life in data set [2] was 1 h. This compound also returned a bioavailability in data set [3] of 100%. In data set [4], this compound gave a pIC50 of 9.27. In addition, the Ratio IC50 in data set [1] stood at 203.
As for `CC(C)(C)NC(=O)c1cn(-c2cccc(-c3ccc(C4CC4C(=O)O)cc3)c2)c2ncccc2c1=O` (racemic), the IC50 on Phosphodiesterase 4 was greater than 40000 nM. Moreover, the pIC50 in [4] is 7.49. Moreover, the Ratio IC50 in data set [1] was greater than 1140.
